# Assay results as given in ChEMBL document CHEMBL1671864, “First assessment in humans of the safety, tolerability, pharmacokinetics, and ex vivo pharmacodynamic antimalarial activity of the new artemisinin derivative artemisone” (Antimicrob Agents Chemother, 2008).
# Experiments:
# [1] = AUC in healthy human plasma at 20 mg, po administered as single ascending doses as solution during 10 hrs overnight fasting state; format: ADME, organism-based; parameters: time < 10 hr, dose 20 mg, route oral
# How it was run: (§1)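 Single ascending oral doses in healthy Caucasian men, given fasted (10-h overnight) with 240 ml water: 10, 20, 30 or 40 mg as oral solution, or 80 mg as IR tablets. Parent plasma levels by LC/MS-MS over 0.25–14 h. Noncompartmental analysis: kel by terminal-phase least-squares regression, AUC extrapolated to infinity, CL/F = dose/AUC, V/F = CL/F÷kel.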
# Plasma [2] = assay: (§2) Ratio of Ratio of AUC (0 to infinity) in healthy human plasma at 40 mg, po administered as two 20 mg immediate release tablets daily for 3 days during 10 hrs overnight fasting state measured after 1 day to Ratio of AUC (0 to infinity) in healthy human plasma at 40 mg, po administered as two 20 mg immediate release tablets daily for 3 days during 10 hrs overnight fasting state measured after 3 day; format: ADME, organism-based; conditions: in vivo
# How it was run: (§3)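 Healthy Caucasian men took tablets daily for 3 days with 240 ml water after 10-h fast. Plasma sampled 0.25–14 h after first and last doses, artemisone measured by LC/MS-MS. Accumulation ratio is Cmax or AUC0-∞ after last dose divided by that after first dose. Noncompartmental analysis, geometric means with 95% CI.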
# Homo sapiens [3] = assay: Toxicity in healthy human assessed as occurrence of clinically relevant changes in vital signs at 40 mg, po administered daily for 3 days as two 20-mg immediate-release tablets during 10 hrs overnight fasting state; format: organism-based; conditions: in vivo
# How it was run: (§4)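 Healthy Caucasian men received single ascending doses (10–40 mg solution, 80 mg tablets) or 3-day daily tablet courses, all fasting, with randomized placebo controls. Supine blood pressure, heart rate and resting 12-lead ECG were recorded before and after dosing.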
# [4] = Apparent oral clearance in healthy human at 80 mg, po administered as single immediate release tablets during 10 hrs overnight fasting state; format: ADME, organism-based; conditions: in vivo; how it was run: as §1
# [5] = Mean residence time in healthy human at 40 mg, po administered as two 20 mg immediate release tablets daily for 3 days during 10 hrs overnight fasting state measured after 1 day; format: ADME, organism-based; conditions: in vivo
# How it was run: (§5)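 Healthy Caucasian males took tablets once daily for 3 days with 240 ml water after a 10-h fast. Heparinised blood was drawn predose and at 0.25–14 h after the first and last doses. Plasma parent drug and metabolites M1–M3 were measured by LC/MS-MS (MRM, deuterated internal standard). Noncompartmental analysis gave Cmax observed, t1/2 = 0.693/kel and MRT = AUMC/AUC. Values are geometric means.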
# [6] = Cmax in healthy human plasma at 20 mg, po administered as single ascending doses as solution during 10 hrs overnight fasting state; format: ADME, organism-based; parameters: dose 20 mg, route oral
# How it was run: (§6)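 Healthy Caucasian male volunteers, single oral dose with 240 ml water after a 10-h overnight fast. Heparinised venous blood was drawn predose and at 0.25–14 h. Plasma was stored frozen. Parent drug and metabolites M1–M3 were measured by LC/MS-MS (MRM, deuterated internal standard). Noncompartmental analysis gave Cmax observed, t1/2 = 0.693/kel (terminal regression) and MRT = AUMC/AUC. Values are geometric means.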
# Plasma [7] = assay: as §2, with “Ratio” for “Ratio of Ratio”, “80” for “40”, “four” for “two”, “to” for “to Ratio of”; format: ADME, organism-based; conditions: in vivo; how it was run: as §3
# [8] = Apparent oral clearance in healthy human at 80 mg, po administered as four 20 mg immediate release tablets daily for 3 days during 10 hrs overnight fasting state measured after 1 day; format: ADME, organism-based; conditions: in vivo
# How it was run: (§7)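 Healthy Caucasian males took 40 mg (2×20-mg IR tablets) or 80 mg (4 tablets) orally daily for 3 days after a 10-h fast. Plasma parent drug was measured by LC/MS-MS from predose to 14 h after the first and third doses. Noncompartmental analysis: AUC by log-linear trapezoid extrapolated via kel, CL/F = dose/AUC, V/F = CL/F÷kel, geometric means.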
# [9] = Apparent oral clearance in healthy human at 40 mg, po administered as single ascending doses as solution during 10 hrs overnight fasting state; format: ADME, organism-based; conditions: in vivo; how it was run: as §1
# [10] = Tmax in healthy human plasma at 80 mg, po administered as four 20 mg immediate release tablets daily for 3 days during 10 hrs overnight fasting state measured after 1 day; format: ADME, organism-based
# How it was run: (§8)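 Healthy Caucasian men (8 active, 4 placebo per dose) dosed with tablets daily for 3 days after 10-h fast. Lithium-heparin plasma sampled predose and 0.25–14 h after day-1 and day-3 doses, stored frozen. Parent and M1–M3 quantified by LC/MS-MS in positive-ion MRM. Tmax taken directly from observed individual data.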
# Homo sapiens [11] = assay: Toxicity in healthy human assessed as occurrence of changes in electrocardiogram parameters at 10 to 80 mg, po administered as single ascending doses during 10 hrs overnight fasting state; format: organism-based; conditions: in vivo; how it was run: as §4
# [12] = Cmax in healthy human plasma at 80 mg, po administered as four 20 mg immediate release tablets daily for 3 days during 10 hrs overnight fasting state measured after 3 day; format: ADME, organism-based; parameters: dose 80 mg, route oral; how it was run: as §5
# [13] = Half life in healthy human plasma at 40 mg, po administered as two 20 mg immediate release tablets daily for 3 days during 10 hrs overnight fasting state measured after 1 day; format: ADME, organism-based; how it was run: as §5
# [14] = Tmax in healthy human plasma at 80 mg, po administered as four 20 mg immediate release tablets daily for 3 days during 10 hrs overnight fasting state measured after 3 day; format: ADME, organism-based; how it was run: as §8
# [15] = Tmax in healthy human plasma at 40 mg, po administered as two 20 mg immediate release tablets daily for 3 days during 10 hrs overnight fasting state measured after 1 day; format: ADME, organism-based; how it was run: as §8
# Plasmodium falciparum = assay: Antimalarial activity against Plasmodium falciparum TM90-C2A in human plasma assessed as inhibition of hypoxanthine uptake by intraerythrocytic malaria parasites by hypoxanthine incorporation assay; format: functional, organism-based
# How it was run: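 K1 or TM90-C2A parasites were sorbitol-synchronized and cultured in RPMI 1640. Drug was diluted in drug-free human serum (0.04–40 ng/ml) or subject plasma was diluted twofold (8–8,192). Parasites were added at 2% hematocrit, 1% parasitemia (>95% rings), and [3H]hypoxanthine uptake was measured over 48 h. IC50 or ID50 came from concentration or dilution-response curves. Equivalent concentration = ID50 × IC50.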
# [16] = Mean residence time in healthy human at 20 mg, po administered as single ascending doses as solution during 10 hrs overnight fasting state; format: ADME, organism-based; conditions: in vivo; how it was run: as §6
# [17] = Tmax in healthy human plasma at 80 mg, po administered as single immediate release tablets during 10 hrs overnight fasting state; format: ADME, organism-based
# How it was run: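 Healthy Caucasian male volunteers (n=6 active, 2 placebo, randomized), single 80 mg dose as four 20-mg tablets with 240 ml water after 10-h fast. Venous lithium-heparin plasma sampled predose and 0.25–14 h; analysed by LC/MS-MS (MRM, deuterated internal standard). Noncompartmental analysis; Tmax observed directly; MRT = AUMC/AUC with extrapolation to infinity via kel.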
# [18] = Apparent oral clearance in healthy human at 80 mg, po administered as four 20 mg immediate release tablets daily for 3 days during 10 hrs overnight fasting state measured after 3 day; format: ADME, organism-based; conditions: in vivo; how it was run: as §7
# [19] = AUC in healthy human plasma at 10 mg, po administered as single ascending doses as solution during 10 hrs overnight fasting state; format: ADME, organism-based; parameters: dose 10 mg, time < 10 hr, route oral; how it was run: as §1
# [20] = Half life in healthy human plasma at 40 mg, po administered as two 20 mg immediate release tablets daily for 3 days during 10 hrs overnight fasting state measured after 3 day; format: ADME, organism-based; how it was run: as §5
# [21] = Cmax in healthy human plasma at 40 mg, po administered as single ascending doses as solution during 10 hrs overnight fasting state; format: ADME, organism-based; parameters: dose 40 mg, route oral; how it was run: as §6
# [22] = AUC in healthy human plasma at 40 mg, po administered as two 20 mg immediate release tablets daily for 3 days during 10 hrs overnight fasting state measured after 3 day; format: ADME, organism-based; parameters: dose 40 mg, time < 10 hr, route oral; how it was run: as §7
smiles,measurement,setting,value
C[C@H]1[C@H](N2CCS(=O)(=O)CC2)O[C@@H]2O[C@@]3(C)CC[C@H]4[C@H](C)CC[C@@H]1[C@@]24OO3 [ARTEMIFONE],AUC at 10 h,[1],65.7 ng·h/mL
same,Ratio,Plasma [2],104%
same,Activity,Homo sapiens [3],Non-toxic
same,CL/F,[4],4740 mL/min
same,MRT,[5],2.91 h
same,Cmax,[6],57.3 ng/mL
same,Ratio,Plasma [7],98.3%
same,CL/F,[8],3880 mL/min
same,CL/F,[9],5640 mL/min
same,Tmax,[10],1.5 h
same,Activity,Homo sapiens [11],Non-toxic
same,Cmax,[12],130 ng/mL
same,half-life,[13],3.36 h
same,Tmax,[14],1.5 h
same,Tmax,[15],1.5 h
same,IC50,Plasmodium falciparum,0.64 ng/mL
same,MRT,[16],1.79 h
same,Tmax,[17],0.875 h
same,CL/F,[18],3950 mL/min
same,AUC at 10 h,[19],29.5 ng·h/mL
same,half-life,[20],4.37 h
same,Cmax,[21],83 ng/mL
same,AUC at 10 h,[22],191 ng·h/mL
